# According to ChEMBL document CHEMBL2375304, “Synthesis and anticancer activity of novel 2-pyridyl hexahyrocyclooctathieno[2,3-d]pyrimidine derivatives” (2013):
# Experiments:
# Format in all cases: functional
# NCI-H23 = test: Growth inhibition of human NCI-H23 cells at 10^-5 M after 48 hrs by Sulforhodamine B assay relative to control; conditions: NCI-H23, 48 h, read-out: GI
# How it was run: (§1)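 Single-dose primary screen at 10⁻⁵ M across 49 lines. Cells were plated 24 h beforehand, with a TCA-fixed time-zero plate, then exposed 48 h at 37 °C, 5% CO2. Cells were fixed with cold TCA, stained with SRB and read at 515 nm. Percent growth was calculated against time-zero and untreated-control absorbances.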
# SF-539 = test: Growth inhibition of human SF539 cells at 10^-5 M after 48 hrs by Sulforhodamine B assay relative to control; conditions: SF-539, 48 h, read-out: GI; how it was run: as §1
# KM12 = test: Growth inhibition of human KM12 cells at 10^-5 M after 48 hrs by Sulforhodamine B assay relative to control; conditions: KM12, 48 h, read-out: GI
# How it was run: (§2)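 Single-dose screen at 10⁻⁵ M. Cells are preincubated 24 h at 37 °C in 5% CO2, then exposed to the compound, diluted from a DMSO stock into medium with gentamicin, for 48 h. Adherent cells are fixed with cold TCA (final 10%) and suspension cells with TCA (final 16%). Cells are stained with 0.4% SRB in 1% acetic acid and bound dye is read at 515 nm. Percent growth inhibition is taken against control wells and time-zero plates.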
# MOLT-4 = test: Growth inhibition of human MOLT4 cells at 10^-5 M after 48 hrs by Sulforhodamine B assay relative to control; conditions: MOLT-4, 48 h, read-out: GI; how it was run: as §1
# 786-0 = test: Growth inhibition of human 786-0 cells at 10^-5 M after 48 hrs by Sulforhodamine B assay relative to control; conditions: 786-0, 48 h, read-out: GI; how it was run: as §2
# OVCAR-8 = test: Growth inhibition of human OVCAR8 cells at 10^-5 M after 48 hrs by Sulforhodamine B assay relative to control; conditions: OVCAR-8, 48 h, read-out: GI; how it was run: as §1
# OVCAR-5 = test: Growth inhibition of human OVCAR5 cells at 10^-5 M after 48 hrs by Sulforhodamine B assay relative to control; conditions: OVCAR-5, 48 h, read-out: GI; how it was run: as §1
# ACHN = test: Growth inhibition of human ACHN cells at 10^-5 M after 48 hrs by Sulforhodamine B assay relative to control; conditions: read-out: GI; how it was run: as §2
# A498 = test: Growth inhibition of human A498 cells at 10^-5 M after 48 hrs by Sulforhodamine B assay relative to control; conditions: A498, 48 h, read-out: GI; how it was run: as §2
# CCRF-CEM = test: Growth inhibition of human CCRF-CEM cells at 10^-5 M after 48 hrs by Sulforhodamine B assay relative to control; conditions: read-out: GI; how it was run: as §2
# SW-620 = test: Growth inhibition of human SW620 cells at 10^-5 M after 48 hrs by Sulforhodamine B assay relative to control; conditions: SW-620, 48 h, read-out: GI; how it was run: as §1
# SF-268 = test: Growth inhibition of human SF268 cells at 10^-5 M after 48 hrs by Sulforhodamine B assay relative to control; conditions: SF-268, 48 h, read-out: GI; how it was run: as §1
# HT-29 = test: Growth inhibition of human HT-29 cells at 10^-5 M after 48 hrs by Sulforhodamine B assay relative to control; conditions: HT-29, 48 h, read-out: GI; how it was run: as §2
SMILES,inhibition of growth at 10 µM (NCI-H23) [%],inhibition of growth at 10 µM (SF-539) [%],inhibition of growth at 10 µM (KM12) [%],inhibition of growth at 10 µM (MOLT-4) [%],inhibition of growth at 10 µM (786-0) [%],inhibition of growth at 10 µM (OVCAR-8) [%],inhibition of growth at 10 µM (OVCAR-5) [%],inhibition of growth at 10 µM (ACHN) [%],inhibition of growth at 10 µM (A498) [%],inhibition of growth at 10 µM (CCRF-CEM) [%],inhibition of growth at 10 µM (SW-620) [%],inhibition of growth at 10 µM (SF-268) [%],inhibition of growth at 10 µM (HT-29) [%]
Clc1nc(-c2ccncc2)nc2sc3c(c12)CCCCCC3,3.14,6.69,0.47,15.6,0.46,-1.87,-5.24,-0.47,37.2,23.8,-3.44,0.85,-1.58
NNc1nc(-c2ccncc2)nc2sc3c(c12)CCCCCC3,7.74,-14.8,-0.57,9.09,18.1,2.51,-0.54,8.69,18.6,25.9,-8.49,-17.8,13.2
